Experimental data as given in PMC2773129 (JACC. Cardiovascular imaging, 2009).
Bridges are numbered along the chain shown (N, C = ends). Roman numbers before positions name the chains, in order. Where no end group is shown, it is not given here. The star is where a group is joined. X1 = O=C(CON=Cc1ccc(F)cc1)*

Assays:
[1] = Biodistribution by gamma counting of harvested organs; format: in vivo; conditions: mouse, iv, 150 uCi, total radioactivity
Method in brief: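 Test compound (¹⁸F-labelled peptide, 150 μCi) injected into the tail vein of 6 wild-type mice under isoflurane anaesthesia. Mice were killed at 4 h and perfused with saline. Organs and feces were harvested and counted in a gamma counter. Counts were corrected for decay and residual injection-site activity and expressed as %ID per gram tissue, mean±SEM.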

[2] = test system: atherosclerotic plaques, VCAM-1; test: Ex vivo uptake of 18F-4V in excised aortas; parameters: species or system mouse
[3] = test system: VCAM-1 expression in atherosclerotic plaques; test: In vivo PET-CT imaging of aortic root; parameters: species or system mouse; conditions: apoE-/- mice, PET-CT initiated 1 hour after injection, mean±SEM
[4] = test system: infarcted myocardium, VCAM-1; test: 18F-4V uptake after myocardial infarction; format: in vivo, mouse; conditions: mice 5 days after MI, without antibody blocking
[5] = test system: rejected cardiac allograft, VCAM-1; test: 18F-4V uptake in heterotopic allograft heart transplant rejection; format: in vivo, mouse; conditions: day 7 after heart transplantation

Substance: I: VHPKQHRGGSYKKK(X1) / II: VHPKQHRGGSYK / III: VHPKQHRGGSY / IV: VHPKQHRGGSY (amide I:12-IV:C, I:13-II:C, II:12-III:C) [^18F-4V]
- tissue uptake at 4 h ([1]; aorta): 1.3 ± 0.4 %ID/g
- tissue uptake at 4 h ([1]; bone): 1.3 ± 0.4 %ID/g
- tissue uptake at 4 h ([1]; esophagus): 1.5 ± 0.5 %ID/g
- tissue uptake at 4 h ([1]; fat): 1.7 ± 0.1 %ID/g
- dose excreted at 4 h ([1]; feces): 0.2 ± 0.1%
- tissue uptake at 4 h ([1]; heart): 0.6 ± 0.2 %ID/g
- tissue uptake at 4 h ([1]; kidney): 13.2 ± 2.8 %ID/g
- tissue uptake at 4 h ([1]; large intestine): 1.4 ± 0.5 %ID/g
- tissue uptake at 4 h ([1]; liver): 3.7 ± 1.1 %ID/g
- tissue uptake at 4 h ([1]; lung): 2.2 ± 0.8 %ID/g
- tissue uptake at 4 h ([1]; lymph node): 3.7 ± 0.3 %ID/g
- tissue uptake at 4 h ([1]; skeletal muscle): 0.7 ± 0.3 %ID/g
- tissue uptake at 4 h ([1]; skin): 1.7 ± 0.6 %ID/g
- tissue uptake at 4 h ([1]; small intestine): 1.9 ± 0.4 %ID/g
- tissue uptake at 4 h ([1]; spleen): 2.1 ± 0.6 %ID/g
- tissue uptake at 4 h ([1]; stomach): 1.7 ± 1.1 %ID/g
- tissue uptake at 4 h ([1]; thymus): 0.9 ± 0.3 %ID/g
- tissue uptake at 4 h ([1]; whole blood): 1.5 ± 0.4 %ID/g
- ex vivo %IDGT in murine atheroma ([2]; apoE-/- mice, ex vivo, mean±SEM): 5.9±1.5 %IDGT
- uptake in the aortic root, higher in apoE-/- mice compared to wild type ([2]; excised aortas, apoE-/- vs wild-type mice, p < 0.05): 312%
- PET signal in murine atheroma (standard uptake value) [3]: 0.31±0.02 SUV
- infarct activity to background ratio [4]: 3.1
- graft to background ratio after pre-injection of VCAM-1 targeted antibody ([5]; pre-injection with VCAM-1 targeted antibody): 1.4
- graft to background ratio ([5]; without antibody blocking): 2.4
